Laboratory results: ChEMBL document CHEMBL3352115, “Discovery of APD334: Design of a Clinical Stage Functional Antagonist of the Sphingosine-1-phosphate-1 Receptor” (ACS Med Chem Lett, 2014)
The source made the active and inactive calls. No cut-off for these calls is given here.

Experiments:
[1] = tested on: Mus musculus; assay: Reduction in disease severity in C57Bl/6 mouse experimental autoimmune encephalomyelitis model of multiple sclerosis at 3 mg/kg dosed once daily beginning on day 18 and continued to day 37; format: functional, organism-based; parameters: dose 3 mg/kg
Method in brief: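 Female C57Bl/6 mice with MOG35–55-induced EAE; once-daily treatment started day 18 after severe disease onset and continued to day 37; vehicle 0.5% methylcellulose; clinical scoring.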

[2] = Systemic clearance in rat at 1 mg/kg, iv; format: ADME, organism-based; parameters: dose 1 mg/kg, route intravenous; conditions: in vivo
[3] = tested on: Canis familiaris; assay: Systemic clearance in dog at 1 mg/kg, iv relative to liver blood flow; format: ADME, organism-based, Canis lupus familiaris; parameters: dose 1 mg/kg, route intravenous; conditions: in vivo
[4] = biological target: Sphingosine 1-phosphate receptor 1 (Macaca mulatta) (UniProt H9EUW9); assay: Agonist activity at monkey S1P1 receptor assessed as cAMP accumulation by HTRF assay relative to S1P; format: functional
Method in brief: (§1)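 HTRF cyclase (cAMP) functional assay at S1P1 of each species; EC50 taken as mean of three or more replicates; efficacy given as % agonism relative to S1P.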

[5] = biological target: Sphingosine 1-phosphate receptor 1 (Mus musculus, UniProt O08530); assay: Agonist activity at mouse S1P1 receptor assessed as cAMP accumulation by HTRF assay; format: functional; method in brief: as §1
[6] = Tmax in dog at 1 mg/kg, iv or 3 mg/kg, po; format: ADME, organism-based, Canis lupus familiaris; conditions: in vivo
[7] = tested on: Rattus norvegicus; assay: Toxicity in Sprague-Dawley rat assessed as mortality at 1000 mg/kg during 14 day repeat dose study; format: organism-based; parameters: dose 1000 mg/kg; conditions: in vivo, 336 h
Method in brief: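 14-day repeat-dose rat toxicity study with dose groups of 30, 100, 300 and 1000 mg/kg; animals monitored for tolerability, mortality and CNS clinical signs.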

[8] = Drug level in Sprague-Dawley rat plasma at 14.5 ug/hr/kg dosed as constant infusion measured after 48 hrs; format: ADME, organism-based; conditions: iv
Method in brief: (§2)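 Male Sprague–Dawley rats given constant infusion at 14.5 μg/h/kg for 48 h; brain and plasma concentrations measured at 48 h.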

[9] = Elimination half life in monkey at 3 mg/kg, po; format: ADME, organism-based, Macaca mulatta; parameters: dose 3 mg/kg, route oral; conditions: rhesus monkey, in vivo, read-out: beta t1/2 (converted)
Method in brief: (§3)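 Preclinical iv/po PK; amorphous free acid dosed orally as a suspension in 0.5% methyl cellulose; clearance and Vss from intravenous administration.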

[10] = Drug level in Sprague-Dawley rat brain at 14.5 ug/hr/kg dosed as constant infusion measured after 48 hrs; format: ADME, organism-based; conditions: iv, read-out: Drug uptake; method in brief: as §2
[11] = Protein binding in human plasma; format: ADME, cell-free; conditions: read-out: PPB (converted)
[12] = tested on: Rattus norvegicus; assay: Improvement histological parameters of knee and ankles in Lewis rat collagen-induced arthritis model at 1 mg/kg, po qd measured on day 17; format: functional, organism-based; parameters: dose 1 mg/kg; conditions: Ankle/Knee
[13] = tested on: Rattus norvegicus; assay: Systemic clearance in rat at 1 mg/kg, iv relative to liver blood flow; format: ADME, organism-based; parameters: dose 1 mg/kg, route intravenous; conditions: in vivo
[14] = Cmax in monkey at 1 mg/kg, iv or 3 mg/kg, po; format: ADME, organism-based, Macaca mulatta; conditions: rhesus monkey, in vivo; method in brief: as §3
[15] = biological target: Cytochrome P450 1A2 (Homo sapiens, UniProt P05177); assay: Inhibition of CYP1A2 (unknown origin); format: ADME
[16] = tested on: Rattus norvegicus; assay: Improvement histological parameters of knee and ankles in Lewis rat collagen-induced arthritis model at 3 mg/kg, po qd measured on day 17; format: functional, organism-based; parameters: dose 3 mg/kg
[17] = Oral bioavailability in monkey at 3 mg/kg; format: ADME, organism-based, Macaca mulatta; conditions: rhesus monkey, in vivo
[18] = biological target: Sphingosine 1-phosphate receptor 1 (Rattus norvegicus) (UniProt P48303); assay: Agonist activity at rat S1P1 receptor assessed as cAMP accumulation by HTRF assay relative to S1P; format: functional; method in brief: as §1
[19] = tested on: Canis familiaris; assay: Reduction in peripheral lymphocyte count in orally dosed dog measured after 24 hrs; format: ADME, organism-based; conditions: Canis lupus familiaris
[20] = biological target: Sphingosine 1-phosphate receptor 1 (Macaca mulatta, UniProt H9EUW9); assay: Agonist activity at monkey S1P1 receptor assessed as cAMP accumulation by HTRF assay; format: functional; method in brief: as §1
[21] = tested on: Mus musculus; assay: Reduction in inflammatory foci in C57Bl/6 mouse experimental autoimmune encephalomyelitis model of multiple sclerosis at 3 mg/kg dosed once daily beginning on day 18 and continued to day 37 by immunofluorescent staining method; format: functional, organism-based; parameters: dose 3 mg/kg
Method in brief: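 Therapeutic EAE in female C57Bl/6 mice, dosing from day 18; spinal cord and brain collected day 37; cerebellum sections immunostained for CD45 and CD3 with DAPI counterstain; inflammatory foci and infiltrating lymphocytes assessed.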

[22] = AUC (0 to infinity) in rat at 1 mg/kg, iv or 1 mg/kg, po; format: ADME, organism-based; conditions: plasma; method in brief: as §3
[23] = Ratio of plasma concentration in Sprague-Dawley rat at 14.5 ug/hr/kg dosed as constant infusion to IC50 for reduction in peripheral lymphocyte count in orally dosed rat; format: ADME, organism-based; conditions: in vivo, po
Method in brief: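 Male Sprague–Dawley rats received a 48 h constant infusion at 14.5 μg/h/kg, and plasma drug concentration was taken at the 48 h time point. […] The ratio is the 48 h plasma concentration divided by that IC50.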

[24] = AUC (0 to infinity) in mouse at 1 mg/kg, iv or 1 mg/kg, po; format: ADME, organism-based; conditions: plasma; method in brief: as §3
[25] = Elimination half life in rat at 1 mg/kg, po; format: ADME, organism-based; parameters: dose 1 mg/kg, route oral; conditions: in vivo, read-out: beta t1/2 (converted); method in brief: as §3
[26] = AUC (0 to infinity) in dog at 1 mg/kg, iv or 3 mg/kg, po; format: ADME, organism-based, Canis lupus familiaris; conditions: plasma; method in brief: as §3
[27] = tested on: Mus musculus; assay: Reduction in peripheral lymphocyte count in orally dosed mouse measured after 24 hrs; format: ADME, organism-based
[28] = tested on: Canis familiaris; assay: Effect on pulse pressure in telemeterized dog up to 40 mg/kg; format: ADME, organism-based, Canis lupus familiaris; parameters: dose 40 mg/kg; conditions: in vivo
Method in brief: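 Telemeterized dogs dosed at levels up to 40 mg/kg; pulse pressure, heart rate, body temperature and ECG parameters monitored.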

[29] = Cmax in mouse at 1 mg/kg, iv or 1 mg/kg, po; format: ADME, organism-based; conditions: in vivo; method in brief: as §3
[30] = Cmax in rat at 1 mg/kg equivalent, po; format: ADME, organism-based; parameters: dose 1 mg/kg, route oral; conditions: in vivo
Method in brief: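 SD rat given L-arginine salt orally as a solution in sterile water, 1.0 mg/kg free-acid equivalent; Cmax measured.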

[31] = Cmax in Sprague-Dawley rat at 300 mg/kg; format: ADME, organism-based; parameters: dose 300 mg/kg; conditions: in vivo
Method in brief: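 Sprague–Dawley rats dosed at 300 and 1000 mg/kg in a separate dose-proportionality exposure study; Cmax determined.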

[32] = biological target: Sphingosine 1-phosphate receptor 5 (Homo sapiens) (UniProt Q9H228); assay: Agonist activity at human S1P5 receptor by beta-arrestin recruitment assay relative to S1P
[33] = biological target: Cytochrome P450 2D6 (Homo sapiens, UniProt P10635); assay: Inhibition of CYP2D6 (unknown origin); format: ADME
[34] = biological target: Voltage-gated inwardly rectifying potassium channel KCNH2 (Homo sapiens, UniProt Q12809); assay: Displacement of [3H]astemizole from human ERG
Method in brief: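 hERG interaction assessed by [³H]-astemizole binding displacement.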

[35] = biological target: Sphingosine 1-phosphate receptor 2 (Homo sapiens, UniProt O95136); assay: Agonist activity at human S1P2 receptor by beta-arrestin recruitment assay
[36] = Elimination half life in mouse at 1 mg/kg, po; format: ADME, organism-based; parameters: dose 1 mg/kg, route oral; conditions: in vivo, read-out: beta t1/2 (converted); method in brief: as §3
[37] = Cmax in rat at 1 mg/kg, iv or 1 mg/kg, po; format: ADME, organism-based; conditions: in vivo
[38] = tested on: Rattus norvegicus; assay: Reduction in ankle diameter in Lewis rat collagen-induced arthritis model at 3 mg/kg, po qd measured on day 17 (reference value: +/- inches); format: functional
Method in brief: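 Female Lewis rats with collagen-induced arthritis, prophylactic daily oral dosing; ankle diameter (inches) and body weight recorded at day 17 end point; mean ± SEM.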

[39] = tested on: Mus musculus; assay: Systemic clearance in mouse at 1 mg/kg, iv relative to liver blood flow; format: ADME, organism-based; parameters: dose 1 mg/kg, route intravenous; conditions: in vivo

Chain of Cytochrome P450 1A2 (P05177 whole entry): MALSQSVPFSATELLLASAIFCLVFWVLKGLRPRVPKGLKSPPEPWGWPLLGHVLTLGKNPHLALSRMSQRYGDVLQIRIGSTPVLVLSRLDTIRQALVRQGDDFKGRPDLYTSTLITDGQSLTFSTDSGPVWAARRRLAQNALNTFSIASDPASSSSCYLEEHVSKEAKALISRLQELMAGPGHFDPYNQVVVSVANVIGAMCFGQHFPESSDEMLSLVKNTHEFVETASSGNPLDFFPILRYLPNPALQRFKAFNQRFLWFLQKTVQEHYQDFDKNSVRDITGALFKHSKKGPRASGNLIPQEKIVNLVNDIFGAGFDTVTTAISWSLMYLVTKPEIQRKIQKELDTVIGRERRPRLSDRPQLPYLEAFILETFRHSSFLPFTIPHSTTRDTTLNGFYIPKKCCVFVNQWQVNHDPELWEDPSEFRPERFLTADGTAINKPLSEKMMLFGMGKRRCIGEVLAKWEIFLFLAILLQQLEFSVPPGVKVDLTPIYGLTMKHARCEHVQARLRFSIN
Chain of Voltage-gated inwardly rectifying potassium channel KCNH2 (Q12809 whole entry): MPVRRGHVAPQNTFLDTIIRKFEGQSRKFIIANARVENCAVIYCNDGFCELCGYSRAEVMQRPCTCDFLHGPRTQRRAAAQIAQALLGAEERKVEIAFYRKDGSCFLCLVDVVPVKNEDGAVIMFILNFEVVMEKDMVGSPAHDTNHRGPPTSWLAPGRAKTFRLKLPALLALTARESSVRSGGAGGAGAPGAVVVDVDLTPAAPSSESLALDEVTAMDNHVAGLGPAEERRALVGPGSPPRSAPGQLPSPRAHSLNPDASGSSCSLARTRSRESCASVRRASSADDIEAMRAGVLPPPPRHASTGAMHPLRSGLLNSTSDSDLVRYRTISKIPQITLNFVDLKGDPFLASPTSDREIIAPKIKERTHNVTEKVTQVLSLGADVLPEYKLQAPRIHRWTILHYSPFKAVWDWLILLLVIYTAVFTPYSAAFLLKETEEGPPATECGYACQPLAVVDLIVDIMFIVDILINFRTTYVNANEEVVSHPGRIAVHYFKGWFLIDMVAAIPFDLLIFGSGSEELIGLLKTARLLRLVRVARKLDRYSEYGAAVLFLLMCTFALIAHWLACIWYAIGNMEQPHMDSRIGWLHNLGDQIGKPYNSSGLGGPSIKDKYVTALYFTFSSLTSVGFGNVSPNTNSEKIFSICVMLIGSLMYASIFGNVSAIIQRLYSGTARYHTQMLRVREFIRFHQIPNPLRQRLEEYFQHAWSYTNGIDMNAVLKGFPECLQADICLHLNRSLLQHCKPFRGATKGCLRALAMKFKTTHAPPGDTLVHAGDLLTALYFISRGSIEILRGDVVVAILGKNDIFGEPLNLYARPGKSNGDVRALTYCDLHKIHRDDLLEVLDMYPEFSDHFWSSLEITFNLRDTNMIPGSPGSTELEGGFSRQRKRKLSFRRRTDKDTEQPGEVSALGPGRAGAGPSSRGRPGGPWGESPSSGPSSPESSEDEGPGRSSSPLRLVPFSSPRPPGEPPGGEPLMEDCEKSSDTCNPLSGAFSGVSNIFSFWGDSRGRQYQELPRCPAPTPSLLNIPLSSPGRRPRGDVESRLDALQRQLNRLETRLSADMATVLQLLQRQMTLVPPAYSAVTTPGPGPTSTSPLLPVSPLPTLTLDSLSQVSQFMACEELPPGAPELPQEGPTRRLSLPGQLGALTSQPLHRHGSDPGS
Chain of Sphingosine 1-phosphate receptor 1 (Rattus norvegicus) (P48303 whole entry): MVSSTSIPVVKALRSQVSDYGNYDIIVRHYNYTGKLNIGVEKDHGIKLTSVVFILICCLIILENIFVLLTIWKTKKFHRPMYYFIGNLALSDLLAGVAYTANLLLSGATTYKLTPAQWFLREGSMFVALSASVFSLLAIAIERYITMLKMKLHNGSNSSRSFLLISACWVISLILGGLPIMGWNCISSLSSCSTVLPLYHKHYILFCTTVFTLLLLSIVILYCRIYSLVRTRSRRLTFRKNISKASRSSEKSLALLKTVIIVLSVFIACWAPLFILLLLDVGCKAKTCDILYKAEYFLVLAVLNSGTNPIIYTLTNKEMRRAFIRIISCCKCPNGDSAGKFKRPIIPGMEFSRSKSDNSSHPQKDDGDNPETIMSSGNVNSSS
Chain of Sphingosine 1-phosphate receptor 1 (Mus musculus, UniProt O08530) (O08530 whole entry): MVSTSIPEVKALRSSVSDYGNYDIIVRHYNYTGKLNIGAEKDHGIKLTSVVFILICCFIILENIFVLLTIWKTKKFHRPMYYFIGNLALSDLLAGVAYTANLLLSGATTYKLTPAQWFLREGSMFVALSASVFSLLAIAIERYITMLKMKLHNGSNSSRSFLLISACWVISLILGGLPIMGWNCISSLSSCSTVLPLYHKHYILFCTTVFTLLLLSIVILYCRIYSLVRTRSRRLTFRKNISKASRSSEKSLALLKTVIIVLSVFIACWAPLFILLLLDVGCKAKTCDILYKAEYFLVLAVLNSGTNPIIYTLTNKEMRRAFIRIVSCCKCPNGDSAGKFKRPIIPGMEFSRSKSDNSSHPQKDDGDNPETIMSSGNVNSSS
Chain of Sphingosine 1-phosphate receptor 5 (Homo sapiens) (Q9H228 whole entry): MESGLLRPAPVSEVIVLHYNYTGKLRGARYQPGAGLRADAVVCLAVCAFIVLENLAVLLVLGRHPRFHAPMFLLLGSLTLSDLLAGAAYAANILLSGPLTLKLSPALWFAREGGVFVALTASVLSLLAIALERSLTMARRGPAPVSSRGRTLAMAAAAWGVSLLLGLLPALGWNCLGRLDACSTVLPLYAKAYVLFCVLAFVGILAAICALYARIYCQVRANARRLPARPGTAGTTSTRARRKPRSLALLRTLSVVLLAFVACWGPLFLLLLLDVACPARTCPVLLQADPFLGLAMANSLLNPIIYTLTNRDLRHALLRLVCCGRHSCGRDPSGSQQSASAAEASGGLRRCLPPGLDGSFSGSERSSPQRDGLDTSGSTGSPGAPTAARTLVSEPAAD
Chain of Cytochrome P450 2D6 (P10635 whole entry): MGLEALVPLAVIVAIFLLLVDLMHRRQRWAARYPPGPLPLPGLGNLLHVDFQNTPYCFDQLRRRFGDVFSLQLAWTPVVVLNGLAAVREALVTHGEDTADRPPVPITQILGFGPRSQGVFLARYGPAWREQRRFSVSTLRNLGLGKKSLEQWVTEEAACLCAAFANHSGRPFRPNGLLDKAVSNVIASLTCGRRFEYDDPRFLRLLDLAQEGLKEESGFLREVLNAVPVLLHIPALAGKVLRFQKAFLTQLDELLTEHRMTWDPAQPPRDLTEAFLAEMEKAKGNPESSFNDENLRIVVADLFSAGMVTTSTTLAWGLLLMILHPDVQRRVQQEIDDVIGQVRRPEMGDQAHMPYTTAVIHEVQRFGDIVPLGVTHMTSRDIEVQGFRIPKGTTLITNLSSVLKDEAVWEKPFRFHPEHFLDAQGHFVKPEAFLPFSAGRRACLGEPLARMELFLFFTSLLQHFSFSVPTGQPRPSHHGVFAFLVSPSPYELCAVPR
Chain of Sphingosine 1-phosphate receptor 1 (Macaca mulatta) (H9EUW9 as listed by the source): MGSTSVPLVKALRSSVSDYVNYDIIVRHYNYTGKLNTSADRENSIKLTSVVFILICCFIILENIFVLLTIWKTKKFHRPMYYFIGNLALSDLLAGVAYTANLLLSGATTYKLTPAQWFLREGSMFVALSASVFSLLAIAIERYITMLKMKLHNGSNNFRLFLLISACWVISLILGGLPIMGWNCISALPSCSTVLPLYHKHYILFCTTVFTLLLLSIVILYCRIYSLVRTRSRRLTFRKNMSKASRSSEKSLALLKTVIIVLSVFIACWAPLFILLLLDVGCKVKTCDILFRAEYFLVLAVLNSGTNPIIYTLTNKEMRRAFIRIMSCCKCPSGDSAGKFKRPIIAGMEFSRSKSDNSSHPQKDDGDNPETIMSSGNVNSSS
Chain of Sphingosine 1-phosphate receptor 1 (Macaca mulatta, UniProt H9EUW9) (H9EUW9 whole entry): as the sequence (H9EUW9 as listed by the source) above
Chain of Sphingosine 1-phosphate receptor 2 (O95136 whole entry): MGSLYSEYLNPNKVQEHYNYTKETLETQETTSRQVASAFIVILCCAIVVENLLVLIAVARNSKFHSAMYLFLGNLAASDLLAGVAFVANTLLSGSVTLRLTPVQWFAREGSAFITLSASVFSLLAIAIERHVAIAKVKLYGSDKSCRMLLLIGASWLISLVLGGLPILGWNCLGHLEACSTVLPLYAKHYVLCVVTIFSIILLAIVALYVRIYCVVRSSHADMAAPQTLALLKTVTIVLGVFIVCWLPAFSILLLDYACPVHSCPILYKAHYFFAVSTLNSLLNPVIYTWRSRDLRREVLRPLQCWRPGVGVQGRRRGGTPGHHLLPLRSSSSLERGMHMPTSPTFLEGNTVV

**Q.** What does the source list for `O=C(O)C[C@H]1CCc2c1[nH]c1ccc(OCc3ccc(C4CCCC4)c(C(F)(F)F)c3)cc21` [ETRASIMOD]?
**A.** Activity [1]: Active; clearance [2]: 2.42 mL/min/kg; CL [3]: 0.746%; Emax [4]: 95%; EC50 [5]: 0.44 nM; Tmax [6]: 7.33 h; Activity [7]: Toxic; concentration at 48 h [8]: 110 nM; half-life [9]: 6.37 h; concentration at 48 h [10]: 210 nM; fraction unbound [11]: 0.022; Activity [12]: Active; CL [13]: 3.45%; Cmax [14]: 2870 ng/mL; IC50 [15]: > 50000 nM; Activity [16]: Active; bioavailability [17]: 43.8%; Emax [18]: 99%; IC50 [19]: 58 nM; EC50 [20]: 0.32 nM; Activity [21]: Active; AUC(0-inf) [22]: 3790 ng·h/mL; Ratio [23]: 2; AUC(0-inf) [24]: 10300 ng·h/mL; half-life [25]: 9.64 h; AUC(0-inf) [26]: 164000 ng·h/mL; IC50 [27]: 101 nM; Activity [28]: Non-toxic; Cmax [29]: 780 ng/mL; Cmax [30]: 361 ng/mL; Cmax [31]: 136000 nM; Emax [32]: 73%; IC50 [33]: > 50000 nM; IC50 [34]: > 30000 nM; EC50 [35]: > 10000 nM; half-life [36]: 12.3 h; Cmax [37]: 218 ng/mL; Activity [38]: 0.269 inches; CL [39]: 2%
